ChEMBL document CHEMBL1926577, “Novel 1,3,4-heterodiazole analogues: synthesis and in-vitro antitumor activity” (2012)

Experiments:
Assay type in all cases: functional
HCT-15 = assay: Growth inhibition of human HCT15 cells at 10 uM after 48 hrs by coulter counter method; conditions: HCT-15, 48 h, read-out: GI
How it was run: (§1)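 NCI 60-cell-line panel, single dose. Compound dissolved first in DMSO, then diluted in phosphate-buffered saline so that every final dilution held under 1% DMSO. Duplicate wells received cells at 6 × 10⁴ cells/ml. Controls held PBS/DMSO at the same dilution. Plates were incubated 48 h at 37 °C under 5% CO₂. Cells were then diluted 10-fold in saline and counted on a Coulter counter, with counts corrected for the dilution. Results are given as percent growth inhibition.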

OVCAR-8 = assay: Growth inhibition of human OVCAR8 cells at 10 uM after 48 hrs by coulter counter method; conditions: OVCAR-8, 48 h, read-out: GI; how it was run: as §1
UACC-257 = assay: Growth inhibition of human UACC257 cells at 10 uM after 48 hrs by coulter counter method; conditions: UACC-257, 48 h, read-out: GI; how it was run: as §1
NCI/ADR-RES = assay: Growth inhibition of human NCI/ADR-RES cells at 10 uM after 48 hrs by coulter counter method; conditions: read-out: GI; how it was run: as §1
Malme-3M = assay: Growth inhibition of human MALME-3M cells at 10 uM after 48 hrs by coulter counter method; conditions: read-out: GI; how it was run: as §1
SR = assay: Growth inhibition of human SR cells at 10 uM after 48 hrs by coulter counter method; conditions: read-out: GI; how it was run: as §1
MOLT-4 = assay: Growth inhibition of human MOLT4 cells at 10 uM after 48 hrs by coulter counter method; conditions: MOLT-4, 48 h, read-out: GI; how it was run: as §1
SK-MEL-28 = assay: Growth inhibition of human SK-MEL-28 cells at 10 uM after 48 hrs by coulter counter method; conditions: SK-MEL-28, 48 h, read-out: GI; how it was run: as §1
SNB-19 = assay: Growth inhibition of human SNB19 cells at 10 uM after 48 hrs by coulter counter method; conditions: SNB-19, 48 h, read-out: GI; how it was run: as §1
CAKI-1 = assay: Growth inhibition of human Caki1 cells at 10 uM after 48 hrs by coulter counter method; conditions: CAKI-1, 48 h, read-out: GI; how it was run: as §1
SN12C = assay: Growth inhibition of human SN12C cells at 10 uM after 48 hrs by coulter counter method; conditions: read-out: GI; how it was run: as §1
LOX IMVI = assay: Growth inhibition of human LOXIMVI cells at 10 uM after 48 hrs by coulter counter method; conditions: read-out: GI; how it was run: as §1
MDA-MB-468 = assay: Growth inhibition of human MDA-MB-468 cells at 10 uM after 48 hrs by coulter counter method; conditions: MDA-MB-468, 48 h, read-out: GI; how it was run: as §1
UACC-62 = assay: Growth inhibition of human UACC62 cells at 10 uM after 48 hrs by coulter counter method; conditions: UACC-62, 48 h, read-out: GI; how it was run: as §1
PC-3 = assay: Growth inhibition of human PC3 cells at 10 uM after 48 hrs by coulter counter method; conditions: PC-3, 48 h, read-out: GI; how it was run: as §1
NCI-H322M = assay: Growth inhibition of human NCI-H322M cells at 10 uM after 48 hrs by coulter counter method; conditions: read-out: GI; how it was run: as §1
NCI-H226 = assay: Growth inhibition of human NCI-H226 cells at 10 uM after 48 hrs by coulter counter method; conditions: NCI-H226, 48 h, read-out: GI; how it was run: as §1
EKVX = assay: Growth inhibition of human EKVX cells at 10 uM after 48 hrs by coulter counter method; conditions: read-out: GI; how it was run: as §1
IGROV-1 = assay: Growth inhibition of human IGROV1 cells at 10 uM after 48 hrs by coulter counter method; conditions: IGROV-1, 48 h, read-out: GI; how it was run: as §1
BT-549 = assay: Growth inhibition of human BT549 cells at 10 uM after 48 hrs by coulter counter method; conditions: BT-549, 48 h, read-out: GI; how it was run: as §1
SF-295 = assay: Growth inhibition of human SF295 cells at 10 uM after 48 hrs by coulter counter method; conditions: SF-295, 48 h, read-out: GI; how it was run: as §1
MCF7 = assay: Growth inhibition of human MCF7 cells at 10 uM after 48 hrs by coulter counter method; conditions: MCF7, 48 h, read-out: GI; how it was run: as §1
786-0 = assay: Growth inhibition of human 786-0 cells at 10 uM after 48 hrs by coulter counter method; conditions: 786-0, 48 h, read-out: GI; how it was run: as §1
NCI-H23 = assay: Growth inhibition of human NCI-H23 cells at 10 uM after 48 hrs by coulter counter method; conditions: NCI-H23, 48 h, read-out: GI; how it was run: as §1
NCI-H522 = assay: Growth inhibition of human NCI-H522 cells at 10 uM after 48 hrs by coulter counter method; conditions: NCI-H522, 48 h, read-out: GI; how it was run: as §1
HT-29 = assay: Growth inhibition of human HT-29 cells at 10 uM after 48 hrs by coulter counter method; conditions: HT-29, 48 h, read-out: GI; how it was run: as §1
TK-10 = assay: Growth inhibition of human TK10 cells at 10 uM after 48 hrs by coulter counter method; conditions: TK-10, 48 h, read-out: GI; how it was run: as §1
T47D = assay: Growth inhibition of human T47D cells at 10 uM after 48 hrs by coulter counter method; conditions: read-out: GI; how it was run: as §1
KM12 = assay: Growth inhibition of human KM12 cells at 10 uM after 48 hrs by coulter counter method; conditions: KM12, 48 h, read-out: GI; how it was run: as §1
K562 = assay: Growth inhibition of human K562 cells at 10 uM after 48 hrs by coulter counter method; conditions: K562, 48 h, read-out: GI; how it was run: as §1
CCRF-CEM = assay: Growth inhibition of human CCRF-CEM cells at 10 uM after 48 hrs by coulter counter method; conditions: read-out: GI; how it was run: as §1
SK-MEL-2 = assay: Growth inhibition of human SK-MEL-2 cells at 10 uM after 48 hrs by coulter counter method; conditions: SK-MEL-2, 48 h, read-out: GI; how it was run: as §1
MDA-MB-435 = assay: Growth inhibition of human MDA-MB-435 cells at 10 uM after 48 hrs by coulter counter method; conditions: MDA-MB-435, 48 h, read-out: GI; how it was run: as §1
UO-31 = assay: Growth inhibition of human UO31 cells at 10 uM after 48 hrs by coulter counter method; conditions: UO-31, 48 h, read-out: GI; how it was run: as §1
HCT-116 = assay: Growth inhibition of human HCT116 cells at 10 uM after 48 hrs by coulter counter method; conditions: HCT-116, 48 h, read-out: GI; how it was run: as §1
SNB-75 = assay: Growth inhibition of human SNB75 cells at 10 uM after 48 hrs by coulter counter method; conditions: SNB-75, 48 h, read-out: GI; how it was run: as §1
M14 = assay: Growth inhibition of human M14 cells at 10 uM after 48 hrs by coulter counter method; conditions: M14, 48 h, read-out: GI; how it was run: as §1
ACHN = assay: Growth inhibition of human ACHN cells at 10 uM after 48 hrs by coulter counter method; conditions: read-out: GI; how it was run: as §1
HL-60(TB) = assay: Growth inhibition of human HL-60(TB) cells at 10 uM after 48 hrs by coulter counter method; conditions: HL-60, 48 h, read-out: GI
How it was run: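 Single-dose screen on the NCI 60-line panel (leukemia subpanel). Compound is dissolved in DMSO and diluted in PBS, with final DMSO below 1%. Duplicate wells hold 6 × 10⁴ cells/ml at 37 °C, 5% CO₂, for 48 h. Cells are counted by Coulter counter after 10-fold saline dilution. Read-out is percent growth versus PBS/DMSO controls, expressed as % growth inhibition.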

RPMI-8226 = assay: Growth inhibition of human RPMI8226 cells at 10 uM after 48 hrs by coulter counter method; conditions: RPMI-8226, 48 h, read-out: GI; how it was run: as §1
SF-268 = assay: Growth inhibition of human SF268 cells at 10 uM after 48 hrs by coulter counter method; conditions: SF-268, 48 h, read-out: GI; how it was run: as §1
SK-MEL-5 = assay: Growth inhibition of human SK-MEL-5 cells at 10 uM after 48 hrs by coulter counter method; conditions: SK-MEL-5, 48 h, read-out: GI; how it was run: as §1
U-251 = assay: Growth inhibition of human U251 cells at 10 uM after 48 hrs by coulter counter method; conditions: U-251, 48 h, read-out: GI; how it was run: as §1
A549 = assay: Growth inhibition of human A549 cells at 10 uM after 48 hrs by coulter counter method; conditions: A549, 48 h, read-out: GI; how it was run: as §1
A498 = assay: Growth inhibition of human A498 cells at 10 uM after 48 hrs by coulter counter method; conditions: A498, 48 h, read-out: GI; how it was run: as §1

## O=C(CCN1CCCCC1)Nc1nnc(-c2ccc(Cl)cc2)s1
HCT-15
  inhibition of growth at 10 µM: < 10%
OVCAR-8
  inhibition of growth at 10 µM: < 10%
UACC-257
  inhibition of growth at 10 µM: < 10%
NCI/ADR-RES
  inhibition of growth at 10 µM: < 10%
Malme-3M
  inhibition of growth at 10 µM: 10.7%
SR
  inhibition of growth at 10 µM: 11.9%
MOLT-4
  inhibition of growth at 10 µM: < 10%
SK-MEL-28
  inhibition of growth at 10 µM: < 10%
SNB-19
  inhibition of growth at 10 µM: < 10%
CAKI-1
  inhibition of growth at 10 µM: 18.8%
SN12C
  inhibition of growth at 10 µM: < 10%
LOX IMVI
  inhibition of growth at 10 µM: < 10%
MDA-MB-468
  inhibition of growth at 10 µM: < 10%
UACC-62
  inhibition of growth at 10 µM: < 10%
PC-3
  inhibition of growth at 10 µM: < 10%
NCI-H322M
  inhibition of growth at 10 µM: < 10%
NCI-H226
  inhibition of growth at 10 µM: < 10%
EKVX
  inhibition of growth at 10 µM: 20.4%
IGROV-1
  inhibition of growth at 10 µM: < 10%
BT-549
  inhibition of growth at 10 µM: < 10%
SF-295
  inhibition of growth at 10 µM: 11%
MCF7
  inhibition of growth at 10 µM: < 10%
786-0
  inhibition of growth at 10 µM: < 10%
NCI-H23
  inhibition of growth at 10 µM: < 10%
NCI-H522
  inhibition of growth at 10 µM: 19.5%
HT-29
  inhibition of growth at 10 µM: < 10%
TK-10
  inhibition of growth at 10 µM: < 10%
T47D
  inhibition of growth at 10 µM: < 10%
KM12
  inhibition of growth at 10 µM: < 10%
K562
  inhibition of growth at 10 µM: < 10%
CCRF-CEM
  inhibition of growth at 10 µM: < 10%
SK-MEL-2
  inhibition of growth at 10 µM: < 10%
MDA-MB-435
  inhibition of growth at 10 µM: < 10%
UO-31
  inhibition of growth at 10 µM: 28.6%
HCT-116
  inhibition of growth at 10 µM: < 10%
SNB-75
  inhibition of growth at 10 µM: < 10%
M14
  inhibition of growth at 10 µM: < 10%
ACHN
  inhibition of growth at 10 µM: < 10%
HL-60(TB)
  inhibition of growth at 10 µM: < 10%
RPMI-8226
  inhibition of growth at 10 µM: < 10%
SF-268
  inhibition of growth at 10 µM: < 10%
SK-MEL-5
  inhibition of growth at 10 µM: 24.7%
U-251
  inhibition of growth at 10 µM: 12%
A549
  inhibition of growth at 10 µM: < 10%
A498
  inhibition of growth at 10 µM: 11.6%
